Source: ChEMBL document CHEMBL3596131, “Discovery of a novel trans-1,4-dioxycyclohexane GPR119 agonist series” (Bioorg Med Chem Lett, 2015)
Activity calls are given as the source filed them. The calls are words filed in the database; no cut-off is given here.

Columns and labels:
Rattus norvegicus [1] = assay: Antidiabetic activity in Zucker diabetic fatty rat assessed as fed glucose lowering effect at 1 to 10 mg/kg, qd administered over 4 weeks measured after 2 weeks of treatment; format: functional, organism-based
Procedure, shortened: (§1)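 Chronic study in ZDF rats: once-daily dosing at 1, 3 or 10 mg/kg for 4 weeks, vehicle 0.5% methylcellulose; fed glucose and body weight tracked at dosing times, HbA1c measured on day 28 relative to vehicle.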

[2] = Ratio of drug level in brain to plasma in Sprague-Dawley rat at 2 mg/kg, po measured at 2 hrs; format: ADME, organism-based; settings: read-out: BPR
Procedure, shortened: (§2)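 Abbreviated CNS study in male SD rats given 2 mg/kg orally in 20% hp-β-CD; brain (ng/g) and plasma (ng/mL) levels sampled at 2 h post-dose, brain/plasma ratio calculated.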

[3] = Half life in rat liver microsomes; format: ADME
Cytochrome P450 2D6 = Cytochrome P450 2D6 (Homo sapiens, UniProt P10635); assay: Inhibition of CYP2D6 in human liver microsomes; format: ADME
Cytochrome P450 2D6, sequence (P10635 whole entry): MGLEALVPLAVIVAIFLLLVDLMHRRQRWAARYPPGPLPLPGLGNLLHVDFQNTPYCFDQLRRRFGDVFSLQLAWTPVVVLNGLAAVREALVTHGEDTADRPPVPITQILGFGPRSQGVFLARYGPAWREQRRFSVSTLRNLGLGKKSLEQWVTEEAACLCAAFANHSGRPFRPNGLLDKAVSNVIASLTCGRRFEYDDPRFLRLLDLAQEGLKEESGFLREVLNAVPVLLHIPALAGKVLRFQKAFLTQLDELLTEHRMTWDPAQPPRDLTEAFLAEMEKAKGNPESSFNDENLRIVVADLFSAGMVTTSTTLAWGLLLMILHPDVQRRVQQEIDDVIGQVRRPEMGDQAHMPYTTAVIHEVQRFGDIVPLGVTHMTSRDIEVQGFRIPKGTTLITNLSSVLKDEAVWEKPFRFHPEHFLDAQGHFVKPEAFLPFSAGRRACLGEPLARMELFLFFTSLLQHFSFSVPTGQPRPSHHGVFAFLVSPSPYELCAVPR

Cytochrome P450 1A2 = target: T1, Cytochrome P450 1A2 (Homo sapiens, UniProt P05177); assay: Inhibition of CYP1A2 in human liver microsomes; format: ADME
T1 sequence (P05177 whole entry): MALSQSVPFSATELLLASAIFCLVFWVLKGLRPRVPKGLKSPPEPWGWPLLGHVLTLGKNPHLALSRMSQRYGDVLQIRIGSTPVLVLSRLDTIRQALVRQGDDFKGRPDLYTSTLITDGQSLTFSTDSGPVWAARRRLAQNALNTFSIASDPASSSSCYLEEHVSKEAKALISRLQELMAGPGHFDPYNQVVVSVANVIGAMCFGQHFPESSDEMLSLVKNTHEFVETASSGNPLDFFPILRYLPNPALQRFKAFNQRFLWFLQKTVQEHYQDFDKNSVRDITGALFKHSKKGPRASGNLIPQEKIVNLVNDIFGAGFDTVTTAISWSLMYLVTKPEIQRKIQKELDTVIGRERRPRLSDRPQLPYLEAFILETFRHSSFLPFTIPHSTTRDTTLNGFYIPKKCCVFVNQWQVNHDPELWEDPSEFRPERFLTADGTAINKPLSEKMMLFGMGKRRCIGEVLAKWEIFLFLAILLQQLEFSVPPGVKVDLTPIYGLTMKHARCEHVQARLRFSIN

[4] = target: T2, Glucose-dependent insulinotropic receptor (Mus musculus, UniProt Q7TQP3); assay: Agonist activity at mouse GPR119 by HTRF cAMP assay; format: functional
T2 sequence (Q7TQP3 whole entry): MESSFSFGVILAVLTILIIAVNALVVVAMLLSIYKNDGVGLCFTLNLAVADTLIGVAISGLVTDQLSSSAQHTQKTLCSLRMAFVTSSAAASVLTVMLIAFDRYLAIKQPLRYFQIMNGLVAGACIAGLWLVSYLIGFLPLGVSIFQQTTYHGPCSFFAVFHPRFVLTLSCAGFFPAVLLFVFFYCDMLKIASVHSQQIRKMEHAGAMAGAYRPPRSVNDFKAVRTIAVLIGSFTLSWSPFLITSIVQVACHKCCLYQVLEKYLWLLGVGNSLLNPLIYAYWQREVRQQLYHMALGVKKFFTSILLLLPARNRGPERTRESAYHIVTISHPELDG

Mus musculus = assay: In vivo activation of GPR119 in normoglycemic 129SVE mouse assessed as increase in GIP level in plasma at 3 to 30 mg/kg, po measured after 45 mins relative to vehicle-treated control; format: functional, organism-based
Procedure, shortened: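 Normoglycemic male 129SVE mice dosed orally (3 and 30 mg/kg); plasma GIP measured 45 min after dosing versus vehicle-treated controls; AR231453 at 30 mg/kg as reference agonist.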

Rattus norvegicus [5] = assay: Antidiabetic activity in Zucker diabetic fatty rat assessed as decrease in HbA1C level at 10 mg/kg, qd administered over 4 weeks measured on day 28 post last dose relative to vehicle-treated control; format: functional; design: scale not given: the % may be the effect or the level left; procedure, shortened: as §1
[6] = target: Voltage-gated inwardly rectifying potassium channel KCNH2 (Homo sapiens, UniProt Q12809); assay: Inhibition of human ERG by patch clamp assay
Voltage-gated inwardly rectifying potassium channel KCNH2, sequence (Q12809 whole entry): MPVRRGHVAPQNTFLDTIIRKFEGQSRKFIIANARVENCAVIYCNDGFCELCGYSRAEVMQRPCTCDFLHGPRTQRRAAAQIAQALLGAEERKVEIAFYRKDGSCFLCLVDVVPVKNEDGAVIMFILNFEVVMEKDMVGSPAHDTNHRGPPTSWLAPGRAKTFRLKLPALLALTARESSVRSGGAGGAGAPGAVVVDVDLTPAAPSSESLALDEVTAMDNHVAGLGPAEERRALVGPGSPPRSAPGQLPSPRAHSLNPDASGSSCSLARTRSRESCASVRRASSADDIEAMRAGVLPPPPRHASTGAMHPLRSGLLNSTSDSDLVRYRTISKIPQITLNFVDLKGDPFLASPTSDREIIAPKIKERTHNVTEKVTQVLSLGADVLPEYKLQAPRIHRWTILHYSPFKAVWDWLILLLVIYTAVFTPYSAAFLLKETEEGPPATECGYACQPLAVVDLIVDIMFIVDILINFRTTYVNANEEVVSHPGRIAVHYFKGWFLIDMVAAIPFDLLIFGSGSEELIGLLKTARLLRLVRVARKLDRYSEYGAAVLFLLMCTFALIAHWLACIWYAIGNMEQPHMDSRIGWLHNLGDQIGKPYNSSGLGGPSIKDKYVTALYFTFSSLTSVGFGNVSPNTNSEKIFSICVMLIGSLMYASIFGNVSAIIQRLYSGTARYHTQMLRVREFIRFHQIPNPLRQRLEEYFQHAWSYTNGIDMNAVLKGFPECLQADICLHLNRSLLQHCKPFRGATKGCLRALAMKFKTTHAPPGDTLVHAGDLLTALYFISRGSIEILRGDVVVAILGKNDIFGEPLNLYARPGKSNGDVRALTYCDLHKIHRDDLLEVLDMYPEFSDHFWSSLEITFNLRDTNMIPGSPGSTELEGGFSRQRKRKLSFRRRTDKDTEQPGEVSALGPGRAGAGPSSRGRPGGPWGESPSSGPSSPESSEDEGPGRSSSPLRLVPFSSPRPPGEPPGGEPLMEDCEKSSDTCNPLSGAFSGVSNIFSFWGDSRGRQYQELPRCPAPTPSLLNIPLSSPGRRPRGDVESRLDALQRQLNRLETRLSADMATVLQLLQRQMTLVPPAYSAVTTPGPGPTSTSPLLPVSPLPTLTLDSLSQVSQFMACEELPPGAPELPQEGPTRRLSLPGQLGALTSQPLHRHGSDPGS

HepG2 = assay: Cytotoxicity against human HepG2 cells; format: cell-based
Rattus norvegicus [7] = assay: Toxicity in Zucker diabetic fatty rat assessed as effect on body weight at 1 to 10 mg/kg, qd administered over 4 weeks measured during compound dosing; format: organism-based; settings: in vivo, 672 h; procedure, shortened: as §1
[8] = target: T3, Glucose-dependent insulinotropic receptor (Homo sapiens, UniProt Q8TDV5); assay: Agonist activity at human GPR119 by serum shift assay
T3 sequence (Q8TDV5 whole entry): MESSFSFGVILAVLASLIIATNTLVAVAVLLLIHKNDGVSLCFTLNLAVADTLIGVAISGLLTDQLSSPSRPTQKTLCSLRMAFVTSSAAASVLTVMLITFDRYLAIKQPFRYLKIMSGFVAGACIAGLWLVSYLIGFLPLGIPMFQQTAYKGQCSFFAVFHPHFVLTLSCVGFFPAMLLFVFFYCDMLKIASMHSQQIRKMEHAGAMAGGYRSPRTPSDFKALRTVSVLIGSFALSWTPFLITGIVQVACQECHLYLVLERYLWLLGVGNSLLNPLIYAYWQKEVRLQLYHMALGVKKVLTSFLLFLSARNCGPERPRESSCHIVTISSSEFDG
Procedure, shortened: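 HTRF cAMP read-out with cells plated overnight; growth medium swapped for fetal bovine serum-containing medium. Compounds serially diluted in DMSO, then in PBS with IBMX and 0.1% BSA to 2× concentration (1% DMSO) before addition. Potency compared with and without serum.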

[9] = AUClast in Sprague-Dawley rat at 2 mg/kg, iv and po; format: ADME, organism-based; settings: in vivo
Procedure, shortened: (§3)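 Male Sprague-Dawley rats; 2 mg/kg IV and 2 mg/kg PO in 20% hp-β-CD; clearance, Vss, terminal t1/2, Cmax, AUClast and oral bioavailability derived.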

Rattus norvegicus [10] = assay: Antidiabetic activity in Zucker diabetic fatty rat assessed as decrease in HbA1C level administered as qd over 4 weeks measured on day 28 post last dose; format: functional, organism-based; procedure, shortened: as §1
[11] = Half life in human hepatocytes; format: ADME, cell-based, Hepatocyte
[12] = Half life in mouse liver microsomes; format: ADME
[13] = Plasma protein binding in human; format: ADME, cell-free; settings: read-out: PPB (converted)
[14] = target: T4, Glucose-dependent insulinotropic receptor (Mus musculus) (UniProt Q7TQP3); assay: Agonist activity at mouse GPR119 by HTRF cAMP assay relative to AR231453; format: functional
T4 sequence (whole entry): T2 sequence (Q7TQP3 whole entry)

[15] = Oral bioavailability in Sprague-Dawley rat at 2 mg/kg; format: ADME, organism-based; settings: in vivo; procedure, shortened: as §3
Rattus norvegicus [16] = assay: Antidiabetic activity in Zucker diabetic fatty rat assessed as suppression of plasma glucose AUC at 10 mg/kg administered 60 mins prior to glucose challenge by OGTT relative to vehicle-treated control; format: functional
[17] = Plasma concentration in Sprague-Dawley rat at 2 mg/kg, po measured at 2 hrs; format: ADME, organism-based; procedure, shortened: as §2
Rattus norvegicus [18] = assay: Antidiabetic activity in Zucker diabetic fatty rat assessed as suppression of plasma glucose AUC at 3 mg/kg administered 60 mins prior to glucose challenge by OGTT relative to vehicle-treated control; format: functional
[19] = Half life in human liver microsomes; format: ADME
[20] = target: T5, Glucose-dependent insulinotropic receptor (Homo sapiens) (UniProt Q8TDV5); assay: Agonist activity at human GPR119 by HTRF cAMP assay relative to AR231453; format: functional
T5 sequence (whole entry): T3 sequence (Q8TDV5 whole entry)

Macaca mulatta = organism: Macaca mulatta; assay: Agonist activity at monkey GPR119 by HTRF cAMP assay relative to AR231453

For `C[C@@H](OC(=O)N1CCC(O[C@H]2CC[C@H](Oc3cnc(S(C)(=O)=O)cn3)CC2)CC1)C(F)(F)F`, the Activity (Rattus norvegicus [1]) was “Active”, the Kp at 2 h [2] was 0.98 and the half-life [3] was > 1 h. The INH (Cytochrome P450 2D6) was > 50 µM, the INH (Cytochrome P450 1A2) was > 50 µM and the EC50 [4] was 0.0205 µM. For the same compound, the Activity (Mus musculus) was “Active”, the Activity (Rattus norvegicus [5]) was 2.58% and the IC50 [6] was > 30 µM. For the same compound, the Activity (HepG2) was “Non-toxic”, the Activity (Rattus norvegicus [7]) was “Non-toxic” and the EC50 [8] was 0.038 µM. The AUC(0-t) [9] was 5.21 µg·h/mL, the Activity (Rattus norvegicus [10]) was “Dose-dependent effect” and the half-life [11] was > 2 h. For the same compound, the half-life [12] was > 1 h, the fraction unbound [13] was 0.025 and the Emax [14] was 130%. For the same compound, the bioavailability [15] was 100%, the Activity (Rattus norvegicus [16]) was 58% and the concentration at 2 h [17] was 0.841 µg/mL. The Activity (Rattus norvegicus [18]) was 43%, the half-life [19] was > 1 h and the Emax [20] was 106%. The Emax (Macaca mulatta) was 73%.
